This is an account of results in ChEMBL document CHEMBL4513216, “Probing the Open Global Health Chemical Diversity Library for Multistage-Active Starting Points for Next-Generation Antimalarials” (ACS Infect Dis, 2020).

This series is described as follows: Toxicity liver stage against HepG2, at 10uM. The series is classed as cell-based. Details: test concentration 10 uM, cell line HepG2-A16-CD81EGFP. Particulars: human, HepG2-A16-CD81EGFP cells; read-out: INHIBITION
A digest of the protocol:
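Uninfected HepG2-A16-CD81EGFP cells, 3 × 10^3 per well, 1536-well, plated on prespotted compound at 10 μM final, parasite-free screening media added to match infected plates; puromycin 10 μM positive, DMSO 0.5% negative; run in parallel with 48 h PbLuc assay at 37 °C, 5% CO2; viability by CellTiter-Glo luminescence, normalized to controls.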
On to `O[C@@H]1C[C@@H](c2nc(-c3ccccc3)no2)N(CC2CCCCC2)C1`, for which the cytotoxicity at 10 µM is -2.74%.

Take `COCC(=O)N[C@H](C)c1c(-c2ccc(Cl)cc2)noc1C(=O)O`: the cytotoxicity at 10 µM was found to be 1.05%.

On to `CC1=C[C@@H](CC#N)[C@H](C(C)C)C[C@H]1CC(=O)N1CCN(CCO)CC1`, for which the cytotoxicity at 10 µM amounted to 4.62%.

With `O=S(=O)(NCCn1ccc(-c2ccccn2)n1)C1CC1`, the cytotoxicity at 10 µM is -1.04%.

As to `CC(=O)N1CCCC2(CCN(C(=O)c3nccnc3N)CC2)C1`, the cytotoxicity at 10 µM came to 3.47%.

As for `C[C@H]1C[C@H]2CN(S(=O)(=O)c3ccc(F)cc3)CC[C@@H]2O1`, the cytotoxicity at 10 µM came out at 2.97%.

Turning to `CS(=O)(=O)N1CCCC12CCCN(C(=O)c1ccc3c(c1)OCO3)C2` (stereo unspecified), the cytotoxicity at 10 µM was -144%.

For `Cc1nocc1C(=O)N1CCc2c(CN(C)C)nn(C)c2C1`, the cytotoxicity at 10 µM was -0.567%.

For `CC(C)NC(=O)[C@]12COC[C@H]1CN(Cc1cnn(C)c1)C2`, the cytotoxicity at 10 µM turned out to be 3.63%.

Consider `O=c1[nH]c2nc(N3CCSCC3)ncc2c(=O)n1-c1ccc(F)cc1`, for which the cytotoxicity at 10 µM was 9.82%.

On to `O=C(Cn1ccc2c(Cl)cccc21)N1CCCC1`, for which the cytotoxicity at 10 µM came to 0.583%.

As for `CC(C)CN1CCCC2(CCN(C(=O)c3cnccn3)C2)C1` (stereo unspecified), the cytotoxicity at 10 µM is 2.39%.

As for `Cc1nccn1CCNC(=O)C1(C)CC(c2ccccc2)=NO1` (stereo unspecified), the cytotoxicity at 10 µM was found to be 8.46%.

Take `CC(=O)N1CCc2nc(C3CCN(c4ncccn4)C3)ncc2C1` (stereo unspecified): the cytotoxicity at 10 µM was -30%.

In the case of `CCc1cc(C(=O)N2CCC(O)(Cn3ccc4ccncc43)CC2)no1`, the cytotoxicity at 10 µM is -18.7%.

For `COCCC(=O)N1CCC(c2nc(O)cc(-c3ccncc3)n2)C1` (stereo unspecified), the cytotoxicity at 10 µM was -25%.

Consider `CN(C)CC(=O)N1CC(c2nn(C)c3nccnc23)C1`, for which the cytotoxicity at 10 µM was -6.26%.

On to `COc1ccc(C(CN2CCN(C)CC2)Nc2ncccn2)cc1` (stereo unspecified), for which the cytotoxicity at 10 µM came out at 5.54%.

With `COCCNc1nc(-c2ccc(S(=O)(=O)N3CCCCC3)cc2)cs1`, the cytotoxicity at 10 µM was -42%.

`NC(=O)CS(=O)(=O)Cc1csc(-c2ccc(F)cc2)n1`: the cytotoxicity at 10 µM was -4.95%.

As to `CN(CC(N)=O)Cc1csc(-c2ccc(F)cc2)n1`, the cytotoxicity at 10 µM came to 2.5%.

Turning to `Cn1cc(CCC(=O)NCc2ccccc2OC(C)(C)C)cn1`, the cytotoxicity at 10 µM turned out to be 6.67%.

Take `COCCN1CC(=O)N(C(C)C)C(C)(C)C1`: the cytotoxicity at 10 µM amounted to 1.31%.

As for `CC(NCc1cccn1C)c1noc(-c2ccc(Cl)cc2)n1` (stereo unspecified), the cytotoxicity at 10 µM was found to be 5.07%.

With `CCCc1c(C(=O)N2CCN(c3cnccn3)CC2)cnn1C`, the cytotoxicity at 10 µM worked out at 9.77%.

For `O=C(NCc1cc(F)ccc1F)Nc1ccn(CC(F)F)n1`, the cytotoxicity at 10 µM is -3.06%.

As for `CC(C)C(NCc1ccc(Cn2cncn2)cc1)c1ccccc1` (stereo unspecified), the cytotoxicity at 10 µM was determined as 4.1%.

With `CCC(C#N)NC(=O)CCNC(=O)C(C)(C)C` (stereo unspecified), the cytotoxicity at 10 µM is -1.55%.

For `COCCn1cc(NC(=O)N(CCC(N)=O)Cc2ccccc2)cn1`, the cytotoxicity at 10 µM is -4.72%.

Turning to `CS(=O)(=O)NCCNC(=O)c1ccc(OCc2ccccc2)nc1`, the cytotoxicity at 10 µM amounted to 4.43%.

With `Cc1cnn(CCC(=O)NS(=O)(=O)N2CCc3ccccc32)c1`, the cytotoxicity at 10 µM is 4.72%.

For `CCc1nccn1C1CCCN(C(=O)CCc2nc(C(C)C)no2)C1` (stereo unspecified), the cytotoxicity at 10 µM was 5.93%.

Turning to `CC(=O)N(C)CC(=O)NC1(c2ccc(F)cc2)CCCC1`, the cytotoxicity at 10 µM was 0.747%.

In the case of `CN(CC(O)COc1ccc(C(F)(F)F)cc1)C(=O)Nc1nncs1` (stereo unspecified), the cytotoxicity at 10 µM is -11.1%.

In the case of `O=C(Nc1nncs1)N1CCC(c2ccc(O)cc2)CC1`, the cytotoxicity at 10 µM is -7.55%.

As for `OCCOc1ccc(NCc2cccc3cn[nH]c23)cn1`, the cytotoxicity at 10 µM is -4.13%.

Consider `Cc1ccc(S(=O)(=O)NCCNC(=O)c2ccoc2)cc1C`, for which the cytotoxicity at 10 µM is -3.26%.

Turning to `CCC(O)CN1CCN(C(=O)c2cnn(-c3ccccc3F)c2)CC1` (stereo unspecified), the cytotoxicity at 10 µM was -3.69%.

In the case of `COc1ccc(C(=O)N(CCC#N)Cc2ccccn2)cc1`, the cytotoxicity at 10 µM came out at 13.1%.

As to `Cn1cc(Br)c(=O)c(NS(=O)(=O)c2ccccc2F)c1`, the cytotoxicity at 10 µM is -2.62%.

For `Cc1nnc2n1CCN(c1nn3cc(C(C)(C)C)nc3s1)C2`, the cytotoxicity at 10 µM is -0.903%.

Regarding `CCC(CNC(=O)c1nc(=O)[nH][nH]1)Oc1ccccc1C(F)(F)F` (stereo unspecified), the cytotoxicity at 10 µM is 1.45%.

As for `NC(=O)Cn1ccc(NC(=O)C2(c3cccc(Cl)c3)CC2)n1`, the cytotoxicity at 10 µM is 0.217%.

For `CCOc1ccccc1CNC(=O)N(CC)C(C)c1cccnc1` (stereo unspecified), the cytotoxicity at 10 µM was -3.64%.

On to `COC(=O)N1CCCC(C(=O)Nc2nc(C)c(SC)s2)C1` (stereo unspecified), for which the cytotoxicity at 10 µM was determined as 11.1%.

For `COC(=O)c1ccc(Cl)c(CN(C)Cc2ncnn2C)c1`, the cytotoxicity at 10 µM was -7.81%.

On to `COC(=O)C(C)(C)S(=O)(=O)c1ccc(Br)cc1`, for which the cytotoxicity at 10 µM was determined as 5.25%.

With `c1cnn(CCNCc2cnc(N3CCCC3)nc2)c1`, the cytotoxicity at 10 µM is -9.46%.

Consider `CC(=O)c1cc(C(=O)NC2(c3ccc(Br)cc3)CC2)n(C)c1`, for which the cytotoxicity at 10 µM came out at 5.78%.

`Cc1cc(C)c(CNc2cnc3ccccc3n2)c(=O)[nH]1`: the cytotoxicity at 10 µM amounted to 41.8%.

For `CN(CCn1cccn1)S(=O)(=O)c1ccc(C#N)cc1`, the cytotoxicity at 10 µM was -4.81%.

Turning to `COc1cccc(OCc2nnc3n2N=C(C(C)(C)C)CS3)c1`, the cytotoxicity at 10 µM was found to be 4.4%.

Consider `CC(Cn1cccn1)NCc1csc(-c2ccc(F)cc2)n1` (stereo unspecified), for which the cytotoxicity at 10 µM is -67.9%.

With `Cn1cc(CNCCn2cccn2)c(-c2cccnc2)n1`, the cytotoxicity at 10 µM is -2.34%.

In the case of `Cc1nnc([C@@]23CCO[C@@H]2CCN(S(=O)(=O)c2cccnc2)C3)o1`, the cytotoxicity at 10 µM is -103%.

Turning to `CCC(CC)NC(=O)c1ccc2nnc(C3CCN(S(C)(=O)=O)C3)n2c1` (stereo unspecified), the cytotoxicity at 10 µM was 3.25%.

For the molecule `Cc1cc(CN2C[C@@H]3COC[C@]3(CNC(=O)c3ccno3)C2)no1`, the cytotoxicity at 10 µM worked out at 1.18%.

Take `CCCC1C=CCN1C(=O)c1cc(COc2ccccc2)[nH]n1` (stereo unspecified): the cytotoxicity at 10 µM came to 9.8%.

For the molecule `CN(C)C(C(=O)NCC(F)(F)F)c1cccc(F)c1` (stereo unspecified), the cytotoxicity at 10 µM was -2.49%.

As to `Cc1cnc(N(C)CCCc2cnn(C)c2)nc1N(C)C`, the cytotoxicity at 10 µM turned out to be 2.03%.

Turning to `O=C(Cn1cccn1)N1CCc2[nH]nc(-c3ccc4c(c3)OCO4)c2C1`, the cytotoxicity at 10 µM was -153%.

In the case of `O=C(COc1cccc(F)c1)N1C[C@@H](CN2CCCC2)C[C@H](CO)C1`, the cytotoxicity at 10 µM is 3.94%.

`COCCC1(CO)CCCN(C(=O)CCC(F)(F)F)C1` (stereo unspecified): the cytotoxicity at 10 µM was -2.86%.

For the molecule `CCNc1ncc(C2CC(=O)Nc3c2cnn3Cc2ccncc2)cn1` (stereo unspecified), the cytotoxicity at 10 µM was -6.87%.

On to `CN1CCC(N(C)CCC(=O)N2CCN(Cc3cccc(F)c3)CC2)C1` (stereo unspecified), for which the cytotoxicity at 10 µM is -3.41%.

With `O=C(O)c1ccc(CNC(=O)C2CCN(Cc3ccco3)CC2)s1`, the cytotoxicity at 10 µM was -0.861%.

With `C=C(C)COc1ccc(C(=O)N(C)C(C)c2ccon2)cc1` (stereo unspecified), the cytotoxicity at 10 µM was 4.18%.

`Cn1cc(CN2CC[C@@H]3[C@@H](CCC(=O)N3CCc3ccccc3)C2)cn1`: the cytotoxicity at 10 µM is -1.45%.

As for `COc1ccc(C(C(=O)O)N2CCC(Cn3cccn3)CC2)cc1F` (stereo unspecified), the cytotoxicity at 10 µM is 1.81%.

As for `CC(O)CCn1ccc2[nH]c(=O)c(C#N)cc2c1=O` (stereo unspecified), the cytotoxicity at 10 µM stood at 5.66%.

For `CSc1ccc(CN(CCO)C(=O)CCc2cccc(F)c2)cc1`, the cytotoxicity at 10 µM was determined as 2.93%.

Regarding `Cn1cc(-c2ccnc(NCC3CCN(Cc4ccccc4)C3)n2)cn1` (stereo unspecified), the cytotoxicity at 10 µM was -130%.

Turning to `CN1CCCC2(CCN(S(=O)(=O)c3ccc(-c4cnco4)s3)C2)C1=O` (stereo unspecified), the cytotoxicity at 10 µM was 5.84%.

On to `COc1ccc(F)c(F)c1C(=O)N1C[C@@H](CN(C)CCO)[C@@H](CO)C1`, for which the cytotoxicity at 10 µM is -1.02%.

For `CN(C)CCC1CCCCN1Cc1cnn(C)c1C1CC1` (stereo unspecified), the cytotoxicity at 10 µM was 2.84%.

In the case of `CC1(C)CN(c2cc(C3CC3)ncn2)C[C@]1(C)O`, the cytotoxicity at 10 µM amounted to 1.4%.

As to `Cc1ccc(C)c2c(O)cc(CN3CCNC(=O)C3C)nc12` (stereo unspecified), the cytotoxicity at 10 µM was -1.66%.

For the molecule `COc1ccc(NC(=O)Cn2nc(C)c(C)cc2=O)cc1Cl`, the cytotoxicity at 10 µM is -6.47%.

Turning to `COc1ccc(NC(=O)Cn2nc(C)c(C)cc2=O)cc1`, the cytotoxicity at 10 µM was determined as 4.2%.

On to `CS(=O)(=O)N1CCC(Oc2ccc(C(=O)NC3CCOC3)cc2Cl)CC1` (stereo unspecified), for which the cytotoxicity at 10 µM was -4.88%.

As to `COCCN(Cc1ccc(OC)nc1)Cc1cccs1`, the cytotoxicity at 10 µM was -7.28%.

Consider `Cc1nnc(CNCC2(O)CCCN(Cc3ccc(F)c(F)c3)C2=O)[nH]1` (stereo unspecified), for which the cytotoxicity at 10 µM was -6.79%.

Consider `COc1ccc(CC2(C(=O)O)CCN(c3nc(C)ncc3C)CC2)cc1`, for which the cytotoxicity at 10 µM was -21.8%.

Take `Cn1nccc1C(=O)N1CCOC(Cc2cccc(C(F)(F)F)c2)C1` (stereo unspecified): the cytotoxicity at 10 µM amounted to 5.52%.

For `Cc1cnn(CCNCC(=O)NCCOc2ccc(Cl)cc2)c1`, the cytotoxicity at 10 µM was -11.8%.

For `Cc1cc(C(=O)N2CCOC(c3nc(C(C)C)n[nH]3)C2)c(C)s1` (stereo unspecified), the cytotoxicity at 10 µM was -5.72%.

For the molecule `Cc1ncc2c(n1)CN(CC(=O)Nc1cc(C)on1)CC2`, the cytotoxicity at 10 µM is -12.4%.

As for `O=C(Cc1cn2ccsc2n1)N1CCCC(n2cccn2)C1` (stereo unspecified), the cytotoxicity at 10 µM is -13.6%.

For `CC(C)C(C)(C#N)NC(=O)CN1CCC(c2ccnn2CCO)CC1` (stereo unspecified), the cytotoxicity at 10 µM is -4.95%.

For `CCOc1ccnc(N2CCN(C(=O)c3cc[nH]n3)CC2)n1`, the cytotoxicity at 10 µM turned out to be 8.82%.

Take `Cc1cc(CN2CCN(CC(O)c3ccc4c(c3)OCO4)CC2)no1` (stereo unspecified): the cytotoxicity at 10 µM is -7.82%.

For the molecule `CN1CCc2c(C#N)c(NCC3CCCO3)n3cnnc3c2C1` (stereo unspecified), the cytotoxicity at 10 µM came to 4.48%.

In the case of `CNC(=O)C1(N2CCC[C@H]2C(=O)NC2CCCCC2)CCOCC1`, the cytotoxicity at 10 µM was -1.25%.

Consider `Cc1ccc(CN2C[C@@H]3COC[C@H](NS(C)(=O)=O)[C@@H]3C2)s1`, for which the cytotoxicity at 10 µM is 0.354%.

Take `CNC(=O)CN1CCCC12CCN(C(=O)c1ccsc1)CC2`: the cytotoxicity at 10 µM was 4.87%.

Turning to `N#Cc1cccc(CN2CCC3(CC2)CC(c2ccncc2)C(=O)N3)c1` (stereo unspecified), the cytotoxicity at 10 µM came to 3.44%.
